These results are taken from ChEMBL document CHEMBL1153357, “Rational design and synthesis of potent and long-lasting glutamic acid-based dipeptidyl peptidase IV inhibitors” (Bioorg Med Chem Lett, 2009).

One data set has as its target Dipeptidyl peptidase 4 (Homo sapiens, UniProt P27487).
The next data set addresses Dipeptidyl peptidase 2 (Homo sapiens, UniProt Q9UHL4). Briefly: Inhibition of DPP2.
Data set [1] can be described thus: Inhibition of FAP. The gist of the method: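 Enzyme inhibition IC50 is reported as the mean of at least three experiments, with standard deviations of ±40%.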
In another data set the target is Dipeptidyl peptidase 8 (Homo sapiens, UniProt Q6V1X1). Briefly: Inhibition of DPP8.
Sequence of Dipeptidyl peptidase 8 (Q6V1X1 whole entry): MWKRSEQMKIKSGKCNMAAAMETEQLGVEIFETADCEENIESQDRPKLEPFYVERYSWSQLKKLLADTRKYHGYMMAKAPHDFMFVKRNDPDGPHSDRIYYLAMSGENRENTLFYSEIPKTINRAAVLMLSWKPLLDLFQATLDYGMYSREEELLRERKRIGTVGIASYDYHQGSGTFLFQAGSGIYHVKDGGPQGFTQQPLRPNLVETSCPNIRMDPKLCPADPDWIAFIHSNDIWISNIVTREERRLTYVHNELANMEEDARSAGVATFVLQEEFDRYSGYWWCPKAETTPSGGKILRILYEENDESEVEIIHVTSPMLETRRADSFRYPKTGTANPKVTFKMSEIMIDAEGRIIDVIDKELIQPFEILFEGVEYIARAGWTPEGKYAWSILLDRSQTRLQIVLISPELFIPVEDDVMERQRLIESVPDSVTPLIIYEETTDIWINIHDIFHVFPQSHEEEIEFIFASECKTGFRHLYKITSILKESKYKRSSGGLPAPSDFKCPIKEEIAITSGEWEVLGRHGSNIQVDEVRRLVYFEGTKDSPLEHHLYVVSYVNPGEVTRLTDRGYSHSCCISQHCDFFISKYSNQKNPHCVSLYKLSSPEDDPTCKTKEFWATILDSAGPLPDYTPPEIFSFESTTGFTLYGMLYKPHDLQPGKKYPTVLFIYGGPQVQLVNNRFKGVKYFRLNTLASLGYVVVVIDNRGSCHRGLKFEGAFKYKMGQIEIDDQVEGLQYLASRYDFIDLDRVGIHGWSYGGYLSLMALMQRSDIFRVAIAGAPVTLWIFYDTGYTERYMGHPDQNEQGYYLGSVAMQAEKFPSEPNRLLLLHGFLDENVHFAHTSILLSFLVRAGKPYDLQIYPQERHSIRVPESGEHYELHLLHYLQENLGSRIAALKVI
A further data set has as its system Mus musculus. Briefly: Reduction in glucose excursion in C57BL/6 mouse at 3 mg/kg, po measured up to 120 mins by oral glucose tolerance test. The class given is functional, organism-based. Details: dose 3 mg/kg. Summed up:
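C57BL/6j mice (n = 6) received the compound orally at 3 mpk, with water as the control, 30 min before a glucose load of 3 g/kg.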

Data set [2] relates to Rattus norvegicus. Briefly: Inhibition of plasma DPP4 in Wistar rat at 3 mg/kg, po measured 30 mins to 4 hrs. Conditions: read-out: INH.
The subject of data set [3] is Rattus norvegicus. Briefly: Inhibition of plasma DPP4 in Wistar rat at 3 mg/kg, po measured after 8 hrs. The settings on record: read-out: INH.
Data set [4] in a line: Stability to the compound assessed as half life in phosphate buffer at pH 7.4. In kind it is physicochemical.

Structures are written as SMILES. Active and inactive are the calls of the source.

Sequence of Dipeptidyl peptidase 4 (P27487 whole entry): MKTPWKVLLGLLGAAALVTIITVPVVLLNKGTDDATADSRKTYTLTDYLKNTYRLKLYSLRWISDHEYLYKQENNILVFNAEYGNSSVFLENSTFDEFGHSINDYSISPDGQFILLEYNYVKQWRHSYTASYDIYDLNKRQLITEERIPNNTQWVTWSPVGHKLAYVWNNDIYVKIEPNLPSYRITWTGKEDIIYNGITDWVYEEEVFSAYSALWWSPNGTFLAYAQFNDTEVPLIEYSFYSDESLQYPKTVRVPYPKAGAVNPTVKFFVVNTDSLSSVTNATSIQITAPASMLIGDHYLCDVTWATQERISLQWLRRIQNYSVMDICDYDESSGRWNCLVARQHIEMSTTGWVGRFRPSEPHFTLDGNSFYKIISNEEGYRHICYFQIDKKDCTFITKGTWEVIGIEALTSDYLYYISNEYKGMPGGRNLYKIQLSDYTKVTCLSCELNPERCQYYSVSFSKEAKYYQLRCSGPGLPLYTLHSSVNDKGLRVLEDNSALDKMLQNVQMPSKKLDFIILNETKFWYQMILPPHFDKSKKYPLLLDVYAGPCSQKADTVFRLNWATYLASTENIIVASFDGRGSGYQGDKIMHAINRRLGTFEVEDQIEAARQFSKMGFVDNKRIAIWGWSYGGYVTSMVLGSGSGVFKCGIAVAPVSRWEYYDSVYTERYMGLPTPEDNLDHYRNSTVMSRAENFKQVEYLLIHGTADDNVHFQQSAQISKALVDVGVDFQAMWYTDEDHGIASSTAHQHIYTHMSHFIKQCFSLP

One may read the IC50 as the concentration that inhibits the measured activity by half. The low end stands for greater potency, the high end for weaker potency. Regarding `CC(C)(CC(=O)N1CCn2nc(C(F)(F)F)nc2C1)[C@H](N)C(=O)N1CCC[C@H]1C#N`, the IC50 on Dipeptidyl peptidase 4 is 0.031 µM; at Dipeptidyl peptidase 2, over 20 µM; in data set [1], over 20 µM.

With `N#C[C@@H]1CCCN1C(=O)[C@@H](N)CCC(=O)N1CCSC1`, the IC50 is 0.01 µM against Dipeptidyl peptidase 4, over 20 µM at Dipeptidyl peptidase 2 and 8.3 µM in data set [1].

As to `COC[C@H]1CCCN1C(=O)CC[C@H](N)C(=O)N1CCC[C@H]1C#N`, the IC50 against Dipeptidyl peptidase 4 is 0.022 µM; on Dipeptidyl peptidase 2, over 20 µM; in data set [1], 21 µM.

For the compound `C[C@H](CC(=O)N1CCn2c(nnc2C(F)(F)F)C1)[C@H](N)C(=O)N1CCC[C@H]1C#N`, the IC50 against Dipeptidyl peptidase 2 was over 20 µM; in data set [1], 7.1 µM.

Compound `N#CC1CCCN1C(=O)[C@@H](N)CCC(=O)N1Cc2ccccc2C1` (single isomer, unassigned) displayed an IC50 in data set [1] of 1.2 µM.

In the case of `N#C[C@@H]1CCCN1C(=O)[C@@H](N)CCC(=O)N1CCc2ccccc2C1`, in data set [1], the IC50 was 8.8 µM.

As to `CC(C)(CC(=O)N1CCc2ccsc2C1)[C@H](N)C(=O)N1CCC[C@H]1C#N`, the IC50 is 0.025 µM on Dipeptidyl peptidase 4, over 20 µM against Dipeptidyl peptidase 2 and over 20 µM in data set [1].

Take `CC(C)(CC(=O)N1Cc2ccccc2C1)[C@H](N)C(=O)N1CCC[C@H]1C#N`: the IC50 is 0.012 µM against Dipeptidyl peptidase 4, over 20 µM on Dipeptidyl peptidase 2 and over 20 µM in data set [1].

For the compound `CC[C@H](CC(=O)N1CCn2c(nnc2C(F)(F)F)C1)[C@H](N)C(=O)N1CCC[C@H]1C#N`, the IC50 against Dipeptidyl peptidase 4 is 0.031 µM; against Dipeptidyl peptidase 2, over 20 µM; in data set [1] it was over 20 µM.

In data set [1], `N#C[C@@H]1CCCN1C(=O)[C@@H](N)CCC(=O)N1CCn2c(nnc2C(F)(F)F)C1` had an IC50 of over 20 µM.

For `C[C@@H]1CCCN1C(=O)CC(C)(C)[C@H](N)C(=O)N1CCC[C@H]1C#N`, the IC50 is 0.013 µM on Dipeptidyl peptidase 4, over 20 µM against Dipeptidyl peptidase 2 and over 20 µM in data set [1].

For `N#C[C@@H]1CCCN1C(=O)[C@@H](N)CCC(=O)NC1CCCC1`, the half-inhibitory concentration (IC50) on Dipeptidyl peptidase 4 was 0.011 µM; on Dipeptidyl peptidase 2, over 20 µM; in data set [1] it was over 20 µM.

`N#C[C@@H]1CCCN1C(=O)[C@@H](N)CCC(=O)N1CCn2nc(C(F)(F)F)nc2C1`: the half-inhibitory concentration (IC50) on Dipeptidyl peptidase 4 is 0.009 µM; against Dipeptidyl peptidase 2, over 20 µM; in data set [1] it was over 20 µM.

Consider `N[C@@H](CCC(=O)N1Cc2ccccc2C1)C(=O)N1CCSC1`, for which the IC50 against Dipeptidyl peptidase 4 was 1.6 µM; against Dipeptidyl peptidase 8, over 20 µM; against Dipeptidyl peptidase 2, over 20 µM; in data set [1], 12 µM.

As to `CC(C)(CC(=O)N1CCc2ccccc2C1)[C@H](N)C(=O)N1CCC[C@H]1C#N`, the IC50 against Dipeptidyl peptidase 4 was 0.016 µM; against Dipeptidyl peptidase 2, over 20 µM; in data set [1] it was over 20 µM.

With `N#C[C@@H]1CCCN1C(=O)[C@@H](N)CCC(=O)N1CCCC1`, the IC50 on Dipeptidyl peptidase 4 was 0.007 µM; against Dipeptidyl peptidase 2, over 20 µM; in data set [1], 11 µM.

On to `COC[C@@H]1CCCN1C(=O)CC[C@H](N)C(=O)N1CCC[C@H]1C#N`, for which the IC50 against Dipeptidyl peptidase 4 was 0.007 µM; against Dipeptidyl peptidase 2 it was over 20 µM; in data set [1], 20 µM.

On to `CCOC(=O)N1CCN(C(=O)CC[C@H](N)C(=O)N2CCC[C@H]2C#N)CC1`, for which the IC50 on Dipeptidyl peptidase 4 is 0.031 µM; against Dipeptidyl peptidase 2, over 20 µM; in data set [1], 3.1 µM.

For `N#C[C@@H]1CCCN1C(=O)[C@@H](N)CCC(=O)N1CCn2cnnc2C1`, the IC50 against Dipeptidyl peptidase 4 was 0.007 µM; on Dipeptidyl peptidase 2, over 20 µM; in data set [1], over 20 µM.

Take `N#C[C@@H]1CCCN1C(=O)[C@@H](N)CCC(=O)Nc1ccccc1`: on Dipeptidyl peptidase 4, the IC50 turned out to be 0.037 µM.

Take `N#C[C@@H]1CCCN1C(=O)[C@@H](N)CCC(=O)N1CCc2nc(-c3ccc(F)cc3)sc2C1`: half-maximal inhibition in data set [1] (IC50) required 2.3 µM.

With `N#C[C@@H]1CCCN1C(=O)[C@@H](N)CCC(=O)N1CCN(C(=O)C(F)(F)F)CC1`, the IC50 against Dipeptidyl peptidase 4 is 0.008 µM; on Dipeptidyl peptidase 2, over 20 µM; in data set [1] it was 19 µM.

Take `N#C[C@@H]1CCCN1C(=O)CNC12CC3CC(CC(O)(C3)C1)C2` [VILDAGLIPTIN]: the IC50 in data set [1] is over 20 µM. Also, the result with Mus musculus was Active. Further, the inhibition in vivo at 3 mg/kg is over 80% with Rattus norvegicus [2] and over 60% in the data set with Rattus norvegicus [3].

`COc1cc2c(cc1OC)C(C(C)C)N(C(=O)CC[C@H](N)C(=O)N1CCC[C@H]1C#N)CC2` (some centres undefined) displayed a 50% inhibitory concentration (IC50) in data set [1] of 6.1 µM. That is a single-digit micromolar value.

As to `N#C[C@@H]1CCCN1C(=O)[C@@H](N)CCC(=O)N1Cc2ccccc2C1`, the IC50 in data set [1] stood at 1.2 µM. This IC50 lies about 5.1-fold lower than the previous one.

`N#C[C@@H]1CCCN1C(=O)[C@@H](N)CCC(=O)N1CCN(c2ccncc2)CC1`: the IC50 in data set [1] was 0.47 µM. Compared with the last compound, the IC50 is about 2.6-fold lower.

As to `N#C[C@@H]1CCCN1C(=O)[C@@H](N)CCC(=O)N1CCCCC1`, the half-inhibitory concentration (IC50) against Dipeptidyl peptidase 4 was 0.015 µM; against Dipeptidyl peptidase 2, over 20 µM; in data set [1], over 20 µM.

The term half-life denotes the time needed for the level to fall by half in the phase considered. Take `COC[C@@H]1CCCN1C(=O)CC(C)(C)[C@H](N)C(=O)N1CCC[C@H]1C#N.O=C(O)C(F)(F)F`: the IC50 (against Dipeptidyl peptidase 2; in data set [1]) was over 20 µM each time. In addition, in data set [4], the half-life was over 168 h. The result with Mus musculus was Active. In addition, the values for the inhibition in vivo at 3 mg/kg in the data set with Rattus norvegicus [2] and in the data set with Rattus norvegicus [3] were over 80% and over 60%, respectively.

`N#C[C@@H]1CCCN1C(=O)[C@@H](N)CC(=O)N1Cc2ccccc2C1`: the IC50 (on Dipeptidyl peptidase 2; in data set [1]) was over 20 µM in each case.

Turning to `CC(C)(CC(=O)N1CCn2c(nnc2C(F)(F)F)C1)[C@H](N)C(=O)N1CCC[C@H]1C#N`, the results for the IC50 (on Dipeptidyl peptidase 4; against Dipeptidyl peptidase 2; in data set [1]) were 0.012 µM, over 20 µM and over 20 µM, respectively.

In turn, `N#C[C@@H]1CCCN1C(=O)[C@@H](N)CCCC(=O)N1Cc2ccccc2C1` registered an IC50 in data set [1] of 0.054 µM.

`N#C[C@@H]1CCCN1C(=O)[C@@H](N)CCC(=O)N1CCc2ccsc2C1`: in data set [1], the 50% inhibitory concentration (IC50) is 7.5 µM.

On to `N[C@@H](CC(=O)N1CCn2c(nnc2C(F)(F)F)C1)Cc1cc(F)c(F)cc1F` [SITAGLIPTIN], for which the IC50 in data set [1] was over 20 µM.

The compound `N#C[C@@H]1CCCN1C(=O)[C@@H](N)CCC(=O)N1CCn2cc(C(F)(F)F)nc2C1` yielded an IC50 in data set [1] of 14 µM.

Regarding `N#C[C@@H]1CCCN1C(=O)[C@@H](N)CCC(=O)N1CCOCC1`, the results for the IC50 (against Dipeptidyl peptidase 4; against Dipeptidyl peptidase 2; in data set [1]) were 0.017 µM, over 20 µM and over 20 µM, respectively.
